Laboratory results published in paper PMC9476207 (ACS Omega, 2022).

Experiments:
Assay in all cases: NCI-60 single-dose antiproliferative screen
Assay type in all cases: cell-based
[1] = system: SK-MEL-28; conditions: Homo sapiens, SK-MEL-28, 48 h, read-out: growth percent
How it was run: (§1)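 Cells grown in RPMI 1640 with 5% FBS and 2 mM L-glutamine, plated and held 24 h at 37 °C; time-zero plates TCA-fixed. DMSO stocks were diluted in gentamicin-containing medium to a final 10^-5 M, with a DMSO-only control. Exposure 48 h, 5% CO2. Adherent cells TCA-fixed 1 h at 4 °C, stained with 0.4% SRB, solubilised in 10 mM Trizma base, read at 515 nm. Growth percent derived from ODtzero, ODtest and ODctrl.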

[2] = system: HCC-2998; conditions: Homo sapiens, HCC 2998, 48 h, read-out: growth percent
How it was run: (§2)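 NCI-60 protocol. Lines were grown in RPMI 1640 with 5% FBS and 2 mM L-glutamine, plated and incubated 24 h at 37 °C; time-zero plates were TCA-fixed. The test compound was dissolved in DMSO, diluted in medium with 50 μg/mL gentamicin and given once at a final 10^-5 M (DMSO control) for 48 h. Cells were fixed with cold TCA (1 h, 4 °C) and stained with 0.4% SRB in 1% acetic acid for 10 min. Dye was dissolved in 10 mM Trizma base and read at 515 nm. Growth percent was calculated from time-zero, test and control ODs.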

[3] = system: LOX IMVI; conditions: Homo sapiens, 48 h, read-out: growth percent
How it was run: as §2

[4] = system: RPMI-8226; conditions: Homo sapiens, RPMI-8226, 48 h, read-out: growth percent
How it was run: as §2

[5] = system: KM12; conditions: Homo sapiens, KM12, 48 h, read-out: growth percent
How it was run: as §2

[6] = system: CAKI-1; conditions: Homo sapiens, CAKI-1, 48 h, read-out: growth percent
How it was run: as §2

[7] = system: U251; conditions: Homo sapiens, U-251, 48 h, read-out: growth percent
How it was run: as §1

[8] = system: NCI-H322M; conditions: Homo sapiens, 48 h, read-out: growth percent
How it was run: as §2

[9] = system: OVCAR-3; conditions: Homo sapiens, OVCAR-3, 48 h, read-out: growth percent
How it was run: as §2

[10] = system: UACC-62; conditions: Homo sapiens, UACC-62, 48 h, read-out: growth percent
How it was run: as §1

[11] = system: A549/ATCC; conditions: Homo sapiens, A549, 48 h, read-out: growth percent
How it was run: as §2

[12] = system: HOP-62; conditions: Homo sapiens, HOP-62, 48 h, read-out: growth percent
How it was run: as §2

[13] = system: HCT-15; conditions: Homo sapiens, HCT-15, 48 h, read-out: growth percent
How it was run: as §2

[14] = system: NCI-H460; conditions: Homo sapiens, NCI-H460, 48 h, read-out: growth percent
How it was run: as §2

[15] = system: NCI/ADR-RES; conditions: Homo sapiens, 48 h, read-out: growth percent
How it was run: as §2

[16] = system: SK-MEL-5; conditions: Homo sapiens, SK-MEL-5, 48 h, read-out: growth percent
How it was run: as §1

[17] = system: SK-OV-3; conditions: Homo sapiens, SK-OV-3, 48 h, read-out: growth percent
How it was run: as §1

[18] = system: SN12C; conditions: Homo sapiens, 48 h, read-out: growth percent
How it was run: as §1

[19] = system: SK-MEL-2; conditions: Homo sapiens, SK-MEL-2, 48 h, read-out: growth percent
How it was run: as §1

[20] = system: OVCAR-5; conditions: Homo sapiens, OVCAR-5, 48 h, read-out: growth percent
How it was run: as §2

[21] = system: MDA-MB-231 ATCC; conditions: Homo sapiens, MDA-MB-231, 48 h, read-out: growth percent
How it was run: as §2

[22] = system: SR; conditions: Homo sapiens, 48 h, read-out: growth percent
How it was run: as §1

[23] = system: MDA-MB-468; conditions: Homo sapiens, MDA-MB-468, 48 h, read-out: growth percent
How it was run: as §2

[24] = system: MOLT-4; conditions: Homo sapiens, MOLT-4, 48 h, read-out: growth percent
How it was run: as §2

[25] = system: OVCAR-4; conditions: Homo sapiens, OVCAR-4, 48 h, read-out: growth percent
How it was run: as §2

[26] = system: MDA-MB-435; conditions: Homo sapiens, MDA-MB-435, 48 h, read-out: growth percent
How it was run: as §2

[27] = system: MALME-3M; conditions: Homo sapiens, 48 h, read-out: growth percent
How it was run: as §2

[28] = system: SF-268; conditions: Homo sapiens, SF-268, 48 h, read-out: growth percent
How it was run: as §2

[29] = system: RXF 393; conditions: Homo sapiens, RXF 393, 48 h, read-out: growth percent
How it was run: as §2

[30] = system: K-562; conditions: Homo sapiens, K562, 48 h, read-out: growth percent
How it was run: as §2

[31] = system: HS 578T; conditions: Homo sapiens, 48 h, read-out: growth percent
How it was run: as §2

[32] = system: HOP-92; conditions: Homo sapiens, HOP-92, 48 h, read-out: growth percent
How it was run: as §2

[33] = system: NCI-H522; conditions: Homo sapiens, NCI-H522, 48 h, read-out: growth percent
How it was run: as §2

[34] = system: UO-31; conditions: Homo sapiens, UO-31, 48 h, read-out: growth percent
How it was run: as §1

[35] = system: SF-295; conditions: Homo sapiens, SF-295, 48 h, read-out: growth percent
How it was run: as §2

[36] = system: SW-620; conditions: Homo sapiens, SW-620, 48 h, read-out: growth percent
How it was run: as §1

SMILES	activity at 10 µM [1]	activity at 10 µM [2]	activity at 10 µM [3]	activity at 10 µM [4]	activity at 10 µM [5]	activity at 10 µM [6]	activity at 10 µM [7]	activity at 10 µM [8]	activity at 10 µM [9]	activity at 10 µM [10]	activity at 10 µM [11]	activity at 10 µM [12]	activity at 10 µM [13]	activity at 10 µM [14]	activity at 10 µM [15]	activity at 10 µM [16]	activity at 10 µM [17]	activity at 10 µM [18]	activity at 10 µM [19]	activity at 10 µM [20]	other results
CCc1ccc(-n2cc(COc3ccc(CNC(=O)CCCC/C=C/C(C)C)cc3OC)nn2)cc1 [14o, (E)-N-(4-((1-(4-Ethylphenyl)-1H-1,2,3-triazol-4-yl)methoxy)-3-methoxybenzyl)-8-methylnon-6-enamide]	115%	99.7%	89.3%	74%	100%	77.4%	89.4%	90.5%	101%	71.4%	88.3%	94.5%	94.4%	103%	87.7%	84%	102%	98.5%	95.2%	112%	activity at 10 µM [21]: 88%; activity at 10 µM [22]: 87.5%; activity at 10 µM [23]: 79.8%; activity at 10 µM [24]: 79.6%; activity at 10 µM [25]: 89%; activity at 10 µM [26]: 107%; activity at 10 µM [27]: 108%; activity at 10 µM [28]: 93%; activity at 10 µM [29]: 101%; activity at 10 µM [30]: 78.6%; activity at 10 µM [31]: 78%; activity at 10 µM [32]: 86.5%; activity at 10 µM [33]: 65.9%; activity at 10 µM [34]: 93.9%; activity at 10 µM [35]: 100%; activity at 10 µM [36]: 103%
COc1cc(CNC(=O)CCCC/C=C/C(C)C)ccc1OCc1cn(-c2ccc(C)c(C)c2)nn1 [14p, (E)-N-(4-((1-(3,4-Dimethylphenyl)-1H-1,2,3-triazol-4-yl)methoxy)-3-methoxybenzyl)-8-methylnon-6-enamide]	112%	101%	84.5%	67.3%	97.5%	94.3%	88.3%	101%	100%	75.1%	82.2%	97.4%	71.2%	86.5%	80.6%	81.5%	98.6%	88.4%	90.3%	107%	activity at 10 µM [21]: 89.3%; activity at 10 µM [22]: 58.2%; activity at 10 µM [23]: 71.8%; activity at 10 µM [24]: 78.5%; activity at 10 µM [25]: 84.9%; activity at 10 µM [26]: 104%; activity at 10 µM [27]: 107%; activity at 10 µM [28]: 94.6%; activity at 10 µM [29]: 98.2%; activity at 10 µM [30]: 74.6%; activity at 10 µM [31]: 90.7%; activity at 10 µM [32]: 80.4%; activity at 10 µM [33]: 80.7%; activity at 10 µM [34]: 75.7%; activity at 10 µM [35]: 88.8%; activity at 10 µM [36]: 95.2%
COc1cc(CNC(=O)CCCC/C=C/C(C)C)ccc1OCc1cn(-c2ccc(Br)cc2)nn1 [14k, (E)-N-(4-((1-(4-Bromophenyl)-1H-1,2,3-triazol-4-yl)methoxy)-3-methoxybenzyl)-8-methylnon-6-enamide]	100%	88.8%	83.7%	57.4%	94.3%	74.3%	75.5%	90.6%	100%	63%	88.5%	88.2%	94%	72.1%	72%	72%	74.8%	83%	95.2%	116%	activity at 10 µM [21]: 71.3%; activity at 10 µM [22]: 67.2%; activity at 10 µM [23]: 68.2%; activity at 10 µM [24]: 77.5%; activity at 10 µM [25]: 89.2%; activity at 10 µM [26]: 107%; activity at 10 µM [27]: 103%; activity at 10 µM [28]: 78.9%; activity at 10 µM [29]: 105%; activity at 10 µM [30]: 59.2%; activity at 10 µM [31]: 90.5%; activity at 10 µM [32]: 68.8%; activity at 10 µM [33]: 82.5%; activity at 10 µM [34]: 67.9%; activity at 10 µM [35]: 85.4%; activity at 10 µM [36]: 94.7%
COc1cc(CNC(=O)CCCC/C=C/C(C)C)ccc1OCc1cn(-c2ccccc2F)nn1 [14i, (E)-N-(4-((1-(2-Fluorophenyl)-1H-1,2,3-triazol-4-yl)methoxy)-3-methoxybenzyl)-8-methylnon-6-enamide]	107%	97.2%	87.1%	81.3%	98.9%	90.6%	93.1%	90.2%	97.5%	76.2%	91.3%	85%	96%	104%	89.8%	91.5%	97.8%	92.7%	106%	103%	activity at 10 µM [21]: 78.7%; activity at 10 µM [22]: 81.5%; activity at 10 µM [23]: 92.8%; activity at 10 µM [24]: 90.9%; activity at 10 µM [25]: 84.2%; activity at 10 µM [26]: 101%; activity at 10 µM [27]: 108%; activity at 10 µM [28]: 95%; activity at 10 µM [29]: 103%; activity at 10 µM [30]: 82.3%; activity at 10 µM [31]: 87.7%; activity at 10 µM [32]: 78.7%; activity at 10 µM [33]: 77.5%; activity at 10 µM [34]: 77.1%; activity at 10 µM [35]: 99%; activity at 10 µM [36]: 98.1%
